Results taken from ChEMBL document CHEMBL4715813, “Allicin-inspired pyridyl disulfides as antimicrobial agents for multidrug-resistant Staphylococcus aureus” (Eur J Med Chem, 2018).
In brackets after ≈: the same amount, converted by molar mass. Activity calls are given as the source filed them. The rule behind the calls is not given here.

Experiments:
[1] = system: Klebsiella pneumoniae; experiment: Antibacterial activity against multidrug-resistant Klebsiella pneumoniae ATCC 700603 assessed as zone of inhibition by disc diffusion method; assay type: functional
[2] = system: Enterobacter cloacae; experiment: Antibacterial activity against Enterobacter cloacae ATCC 23355 assessed as zone of inhibition by disc diffusion method; assay type: functional
[3] = system: Escherichia coli; experiment: Antibacterial activity against beta-lactam resistant Escherichia coli BAA 2326 assessed as zone of inhibition by disc diffusion method; assay type: functional
[4] = system: Acinetobacter baumannii; experiment: Antibacterial activity against multidrug-resistant Acinetobacter baumannii BAA 1605 assessed as zone of inhibition by disc diffusion method; assay type: functional
[5] = system: Bacillus anthracis; experiment: Antibacterial activity against Bacillus anthracis Sterne 34F2 assessed as zone of inhibition by disc diffusion method; assay type: functional
[6] = system: Enterococcus faecium; experiment: Antibacterial activity against vancomycin-resistant Enterococcus faecium ATCC 700221 assessed as zone of inhibition by disc diffusion method; assay type: functional
[7] = system: Enterococcus faecalis; experiment: Antibacterial activity against vancomycin-susceptible Enterococcus faecalis ATCC 29212 assessed as zone of inhibition by disc diffusion method; assay type: functional
[8] = system: Staphylococcus aureus; experiment: Antibacterial activity against methicillin-susceptible Staphylococcus aureus ATCC 25923 assessed as zone of inhibition by disc diffusion method; assay type: functional
[9] = system: Staphylococcus aureus; experiment: Antibacterial activity against community acquired methicillin-resistant Staphylococcus aureus BAA 1747 assessed as zone of inhibition by disc diffusion method; assay type: functional
[10] = system: Staphylococcus aureus; experiment: Antibacterial activity against hospital acquired methicillin-resistant Staphylococcus aureus ATCC 43300 assessed as zone of inhibition by disc diffusion method; assay type: functional
[11] = system: Staphylococcus aureus; experiment: Antibacterial activity against heterogeneous vancomycin-intermediate resistant Staphylococcus aureus Mu3 ATCC 700698 assessed as zone of inhibition by disc diffusion method; assay type: functional
[12] = system: Staphylococcus aureus; experiment: Antibacterial activity against vancomycin-intermediate resistant Staphylococcus aureus Mu50 ATCC 700699 assessed as zone of inhibition by disc diffusion method; assay type: functional
[13] = system: Staphylococcus aureus; experiment: Antibacterial activity against vancomycin-resistant Staphylococcus aureus HIP11714 assessed as zone of inhibition by disc diffusion method; assay type: functional
[14] = system: Staphylococcus epidermidis; experiment: Antibacterial activity against Staphylococcus epidermidis ATCC 14990 assessed as zone of inhibition by disc diffusion method; assay type: functional
[15] = system: Acinetobacter baumannii; experiment: Antibacterial activity against Acinetobacter baumannii ATCC 19606 assessed as zone of inhibition by disc diffusion method; assay type: functional
[16] = system: Pseudomonas aeruginosa; experiment: Antibacterial activity against Pseudomonas aeruginosa ATCC 15422 assessed as zone of inhibition by disc diffusion method; assay type: functional
[17] = system: Staphylococcus aureus; experiment: Antibacterial activity against methicillin-susceptible Staphylococcus aureus ATCC 25923 assessed as bacterial growth inhibition incubated for 20 hrs by broth dilution method; assay type: functional
Procedure, shortened: (§1)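 Broth microdilution: 0.5 McFarland suspension from an overnight culture, diluted 1:100 in cation-adjusted Mueller Hinton broth (CAMHB), given serial dilutions of test agent for 20 h at 37 °C. MIC is the lowest concentration with no visible growth.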

[18] = system: Staphylococcus aureus; experiment: Antibacterial activity against methicillin-resistant Staphylococcus aureus ATCC 43300 assessed as bacterial growth inhibition incubated for 20 hrs by broth dilution method; assay type: functional; procedure, shortened: as §1
[19] = system: Staphylococcus aureus; experiment: Antibacterial activity against linezolid-resistant Staphylococcus aureus assessed as bacterial growth inhibition incubated for 20 hrs by broth dilution method; assay type: functional; procedure, shortened: as §1
[20] = system: Staphylococcus aureus; experiment: Antibacterial activity against heterogeneous vancomycin-intermediate Staphylococcus aureus Mu3 ATCC 700698 assessed as bacterial growth inhibition incubated for 20 hrs by broth dilution method; assay type: functional; procedure, shortened: as §1
[21] = system: Staphylococcus aureus; experiment: Antibacterial activity against vancomycin-intermediate resistant Staphylococcus aureus Mu50 ATCC 700699 assessed as bacterial growth inhibition incubated for 20 hrs by broth dilution method; assay type: functional; procedure, shortened: as §1
[22] = system: Staphylococcus aureus; experiment: Antibacterial activity against vancomycin-resistant Staphylococcus aureus HIP11714 assessed as inhibition of bacterial growth incubated for 20 hrs by broth microdilution method; assay type: functional; settings: HIP11714, 20 h; procedure, shortened: as §1
[23] = system: Staphylococcus aureus; experiment: Antibacterial activity against vancomycin-intermediate Staphylococcus aureus clinical isolate 12 assessed as bacterial growth inhibition after 20 hrs by broth microdilution assay; assay type: functional; procedure, shortened: as §1
[24] = system: Staphylococcus aureus; experiment: Antibacterial activity against vancomycin-resistant Staphylococcus aureus clinical isolate 10 assessed as bacterial growth inhibition after 20 hrs by broth microdilution assay; assay type: functional; procedure, shortened: as §1
[25] = system: Staphylococcus aureus; experiment: Induction of intracellular oxidant species generation in Staphylococcus aureus ATCC 25923 after 1 hr by colorimetric based NBT assay; assay type: functional, organism-based
Procedure, shortened: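 Cells at OD600 1.5 in HBSS mixed with 1 mg/mL aqueous NBT and agent (added from 2 mM stock) or DMSO/water, shaken for 1 h at 37 °C. Stopped with 0.1 M HCl and centrifuged; pellet formazan solubilized in DMSO/KOH/HBSS and read at OD560.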

[26] = system: Staphylococcus aureus; experiment: Induction of intracellular oxidant species generation in Staphylococcus aureus ATCC 25923 by DCFH-DA dye based fluorescence assay; assay type: functional, organism-based
Procedure, shortened: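 OD600 1.5 suspension of S. aureus […] in HBSS given agent (from 2 or 10 mM stock), DMSO or water, then DCFH diacetate from a 100 μM stock in DMSO. Intracellular oxidation read by fluorescence (ex 485, em 535 nm).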

[27] = system: Staphylococcus aureus; experiment: Bactericidal activity against methicillin-susceptible Staphylococcus aureus ATCC 25923 assessed as bacterial killing incubated for over night; assay type: functional
Procedure, shortened: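 5 μL from each well was spotted on agar and incubated overnight. MBC was taken as the lowest concentration with no visible growth.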

[28] = system: Staphylococcus aureus; experiment: Ratio of MBC to MIC against methicillin-susceptible Staphylococcus aureus ATCC 25923; assay type: functional
Procedure, shortened: (§2)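 For MBC, 5 μL from each well was spotted on agar and incubated overnight; MBC is the lowest concentration with no visible growth. Ratio taken as MBC over MIC.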

[29] = system: Staphylococcus aureus; experiment: Bactericidal activity against methicillin-resistant Staphylococcus aureus ATCC 43300 assessed as bacterial killing incubated for over night; assay type: functional; procedure, shortened: as §2
[30] = system: Staphylococcus aureus; experiment: Bactericidal activity against heterogeneous vancomycin-intermediate Staphylococcus aureus Mu3 ATCC 700698 assessed as bacterial killing incubated for over night; assay type: functional; procedure, shortened: as §2
[31] = system: Staphylococcus aureus; experiment: Ratio of MBC to MIC against heterogeneous vancomycin-intermediate Staphylococcus aureus Mu3 ATCC 700698; assay type: functional; procedure, shortened: as §2
[32] = system: Staphylococcus aureus; experiment: Bactericidal activity against vancomycin-intermediate resistant Staphylococcus aureus Mu50 ATCC 700699 assessed as bacterial killing incubated for over night; assay type: functional; procedure, shortened: as §2
[33] = system: Staphylococcus aureus; experiment: Ratio of MBC to MIC against vancomycin-intermediate resistant Staphylococcus aureus Mu50 ATCC 700699; assay type: functional; procedure, shortened: as §2
[34] = system: Staphylococcus aureus; experiment: Bactericidal activity against Vancomycin-resistant Staphylococcus aureus HIP11714 assessed as bacterial killing incubated for over night; assay type: functional; procedure, shortened: as §2
[35] = system: Staphylococcus aureus; experiment: Antibacterial activity against methicillin-susceptible Staphylococcus aureus ATCC 25923 in presence of glutathione; assay type: functional
Procedure, shortened: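 Broth microdilution MIC: a 0.5 McFarland suspension from overnight culture was diluted 1:100 in cation-adjusted Mueller Hinton broth supplemented with glutathione 100 μM. It was exposed to serial dilutions for 20 h at 37 °C. MIC was taken as the lowest concentration with no visible growth.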

[36] = system: Staphylococcus aureus; experiment: Antibacterial activity against methicillin-susceptible Staphylococcus aureus ATCC 25923 in presence of 0.05% v/v albumin; assay type: functional
[37] = system: Staphylococcus aureus; experiment: Antibacterial activity against methicillin-susceptible Staphylococcus aureus ATCC 25923 in presence of 5% v/v serum; assay type: functional
[38] = system: Staphylococcus aureus; experiment: Antibacterial activity against methicillin-susceptible Staphylococcus aureus ATCC 25923 in presence of 10% v/v serum; assay type: functional

Structure (SMILES) | diameter of the inhibition zone (DIZ) [1] [mm] | diameter of the inhibition zone (DIZ) [2] [mm] | diameter of the inhibition zone (DIZ) [3] [mm] | diameter of the inhibition zone (DIZ) [4] [mm] | diameter of the inhibition zone (DIZ) [5] [mm] | diameter of the inhibition zone (DIZ) [6] [mm] | diameter of the inhibition zone (DIZ) [7] [mm] | diameter of the inhibition zone (DIZ) [8] [mm] | diameter of the inhibition zone (DIZ) [9] [mm] | diameter of the inhibition zone (DIZ) [10] [mm] | diameter of the inhibition zone (DIZ) [11] [mm] | diameter of the inhibition zone (DIZ) [12] [mm] | diameter of the inhibition zone (DIZ) [13] [mm] | diameter of the inhibition zone (DIZ) [14] [mm] | diameter of the inhibition zone (DIZ) [15] [mm] | diameter of the inhibition zone (DIZ) [16] [mm] | MIC [17] [µM] | MIC [18] [µM] | MIC [19] [µM] | MIC [20] [µM] | also measured
CCCCCCSSc1ccccn1 | 0 | 8 | 0 | 0 | >50 | 13 | 20 | 47 | 40 | 49 | 45 | >50 | 46 | >50 | 0 | 0 | 25 (≈ 5.68 µg/mL) | 50 (≈ 11.4 µg/mL) | 50 (≈ 11.4 µg/mL) | 50 (≈ 11.4 µg/mL) | MIC [21]: 25 µM (≈ 5.68 µg/mL); MIC [22]: 50 µM (≈ 11.4 µg/mL); MIC50 [23]: 50 µM (≈ 11.4 µg/mL); MIC90 [23]: 50 µM (≈ 11.4 µg/mL); MIC50 [24]: 50 µM (≈ 11.4 µg/mL); MIC90 [24]: 50 µM (≈ 11.4 µg/mL)
Oc1cc(Cl)ccc1Oc1ccc(Cl)cc1Cl |  |  |  |  |  |  |  |  |  |  |  |  |  |  |  |  |  |  |  |  | Activity [25]: Active; Activity [26]: Active
CCCCCCCCCCSSc1ccccn1 | 0 | 0 | 0 | 0 | 28 | 9 | 9 | 12 | 15 | 14 | 0 | 11 | 11 | 26 | 0 | 0 |  |  |  |  | 
CCCSSc1ccccn1 | 0 | 9 | 0 | 0 | 33 | 0 | 11 | 0 | 0 | 0 | 0 | 0 | 0 | 30 | 12 | 0 |  |  |  |  | 
CCCCCCCCCSSc1ccccn1 | 0 | 0 | 0 | 0 | 25 | 8 | 8 | 20 | 19 | 22 | 22 | 30 | 21 | 41 | 0 | 0 | 12.5 (≈ 3.37 µg/mL) | 6.25 (≈ 1.68 µg/mL) | 25 (≈ 6.74 µg/mL) | 6.25 (≈ 1.68 µg/mL) | MBC [27]: > 50 µM; Ratio [28]: >4; MBC [29]: > 50 µM; MBC [30]: > 50 µM; Ratio [31]: >8; MIC [21]: 1.56 µM (≈ 0.42 µg/mL); MBC [32]: 25 µM (≈ 6.74 µg/mL); Ratio [33]: 16; MIC [22]: 12.5 µM (≈ 3.37 µg/mL); MBC [34]: > 50 µM; MIC50 [23]: 6.25 µM (≈ 1.68 µg/mL); MIC90 [23]: 12.5 µM (≈ 3.37 µg/mL); MIC50 [24]: 6.25 µM (≈ 1.68 µg/mL); MIC90 [24]: 12.5 µM (≈ 3.37 µg/mL); MIC [35]: 50 µM; MIC [36]: 25 µM; MIC [37]: 25 µM; MIC [38]: 50 µM
CC(C)C(C)SSc1ccccn1 (stereo unspecified) | 0 | 0 | 0 | 0 | 21 | 0 | 0 | 0 | 0 | 0 | 0 | 0 | 0 | 24 | 0 | 0 |  |  |  |  | 
CCC(C)SSc1ccccn1 (stereo unspecified) | 0 | 0 | 0 | 0 | 23 | 0 | 0 | 0 | 0 | 0 | 0 | 0 | 0 | 20 | 0 | 0 |  |  |  |  | 
CCCCCSSc1ccccn1 | 0 | 8 | 0 | 0 | >50 | 24 | 23 | 32 | 22 | 21 | 27 | 24 | 22 | >50 | 0 | 0 | 50 (≈ 10.7 µg/mL) | 50 (≈ 10.7 µg/mL) | > 50 | 50 (≈ 10.7 µg/mL) | MIC [21]: 50 µM (≈ 10.7 µg/mL); MIC [22]: > 50 µM; MIC50 [23]: 50 µM (≈ 10.7 µg/mL); MIC90 [23]: 50 µM (≈ 10.7 µg/mL); MIC50 [24]: 50 µM (≈ 10.7 µg/mL); MIC90 [24]: 50 µM (≈ 10.7 µg/mL)
